Assays:
[1] = target: Aldo-keto reductase family 1 member B1 (Bos taurus) (UniProt P16116); test: Inhibition of aldose reductase activity in a partially purified bovine lens preparation at 4*10e-8 M
Method in brief: (§1)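 Partially purified bovine lens aldose reductase (ammonium sulfate fractionation). NADPH oxidation read at 340 nm, 37 °C, in 30 mM sodium phosphate pH 6.2, 0.2 M LiSO4, […], 1% DMSO. Enzyme was preincubated with inhibitor for 5 min, then the reaction was started with 5 mM DL-glyceraldehyde. Duplicates; IC50 from linear regression of log concentration vs percent inhibition.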

[2] = target: Aldo-keto reductase family 1 member B1 (Bos taurus) (UniProt P16116); test: Inhibition of aldose reductase activity in a partially purified bovine lens preparation at 10e-7 M; method in brief: as §1
[3] = target: Aldo-keto reductase family 1 member B1 (Bos taurus, UniProt P16116); test: In vitro inhibition of aldose reductase activity in a partially purified bovine lens preparation
Rattus norvegicus [4] = test: Percentage Inhibition of galactitol accumulation in the sciatic nerve of rats fed with the dose of 0.5 mg/kg/day; assay type: functional
Method in brief: (§2)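 Male Sprague-Dawley rats (70-90 g), six per group, fed 20% galactose chow with compound in the diet for 4 days; glucose-fed controls. After a 3-h fast, lens or sciatic nerve galactitol was measured as nmol/mg wet weight. Percent inhibition vs galactose-fed controls, mean ± SEM; ANOVA with Dunnett's test.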

Rattus norvegicus [5] = test: Percentage Inhibition of galactitol accumulation in the sciatic nerve of rats fed with the dose of 0.6 mg/kg/day; assay type: functional; method in brief: as §2
[6] = Half-life In vitro; assay type: ADME
[7] = Log P value by using Octanol / pH 7.4 buffer; assay type: physicochemical
Method in brief: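 Partition measured between octanol and pH 7.4 buffer.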

Rattus norvegicus [8] = test: Percentage Inhibition of galactitol accumulation in the sciatic nerve of rats fed with the dose of 1.0 mg/kg/day; assay type: functional; method in brief: as §2

| SMILES | inhibition [1] [%] | inhibition [2] [%] | IC50 [3] [nM] | other results |
| --- | --- | --- | --- | --- |
| COc1ccc2c(c1)C(=O)N(C)C(=O)C21CC(=O)NC1=O (centres undefined) | 41 | 55 |  |  |
| CON1C(=O)c2ccc(Cl)cc2C2(CC(=O)NC2=O)C1=O (centres undefined) | 11 | 27 |  |  |
| CN1C(=O)c2cc(Cl)c(Cl)cc2C2(CC(=O)NC2=O)C1=O (centres undefined) | 84 | 89 |  |  |
| CCCCN1C(=O)c2ccccc2C2(CC(=O)NC2=O)C1=O (centres undefined) | 19 | 17 |  |  |
| CN1C(=O)c2ccc([N+](=O)[O-])cc2C2(CC(=O)NC2=O)C1=O (centres undefined) | 53 | 71 |  |  |
| COc1ccc2c(c1)C1(CC(=O)NC1=O)C(=O)N(C)C2=O (centres undefined) | 30 | 63 |  |  |
| O=C1CC2(C(=O)N1)C(=O)N(Cc1ccc(C(F)(F)F)cc1)C(=O)c1ccccc12 (centres undefined) |  |  | 25 |  |
| CN1C(=O)c2cccc(Cl)c2C2(CC(=O)NC2=O)C1=O (centres undefined) | 11 | 24 |  |  |
| CN1C(=O)c2ccc(F)cc2C2(CC(=O)NC2=O)C1=O (centres undefined) | 36 | 74 |  |  |
| COc1cc2c(cc1Cl)C1(CC(=O)NC1=O)C(=O)N(C)C2=O (centres undefined) | 66 | 84 |  | inhibition in vivo at 0.5 mg/kg/day (Rattus norvegicus [4]): 51% |
| CN1C(=O)c2ccc(Br)cc2C2(CC(=O)NC2=O)C1=O (centres undefined) | 43 | 85 |  | logD [7]: 0.8; inhibition in vivo at 1 mg/kg/day (Rattus norvegicus [8]): 54% |
| CCCN1C(=O)c2ccccc2C2(CC(=O)NC2=O)C1=O (centres undefined) |  | 19 |  |  |
| CN1C(=O)c2cc(Cl)ccc2C2(CC(=O)NC2=O)C1=O (centres undefined) | 34 | 61 |  |  |
| O=C1CC2(C(=O)N1)C(=O)N(Cc1nc3ccccc3s1)C(=O)c1ccccc12 (centres undefined) |  |  | 15 |  |
| O=C1CC2(C(=O)N1)C(=O)N(Cc1nc3ccccc3s1)C(=O)c1ccc(F)cc12 (centres undefined) |  |  | 18 |  |
| Cc1ccc2c(c1)C1(CC(=O)NC1=O)C(=O)N(C)C2=O (centres undefined) | 35 | 65 |  |  |
| O=C1CC2(C(=O)N1)C(=O)N(Cc1nc3cc(C(F)(F)F)ccc3s1)C(=O)c1ccc(F)cc12 (centres undefined) |  |  | 26 | logD [7]: 3.16; inhibition in vivo at 1 mg/kg/day (Rattus norvegicus [8]): 53% |
| COc1cc2c(cc1Br)C(=O)N(C)C(=O)C21CC(=O)NC1=O (centres undefined) |  | 17 |  |  |
| CCN1C(=O)c2ccccc2C2(CC(=O)NC2=O)C1=O (centres undefined) | 17 | 27 |  |  |

Now from value to compound, other results behind:

| inhibition [1] [%] | inhibition [2] [%] | IC50 [3] [nM] | SMILES | other results |
| --- | --- | --- | --- | --- |
|  |  | 23 | O=C1CC2(C(=O)N1)C(=O)N(Cc1ccc(Br)cc1F)C(=O)c1c(F)cccc12 (centres undefined) | inhibition in vivo at 0.5 mg/kg/day (Rattus norvegicus [4]): 51% |
|  |  | 30 | O=C1CC2(C(=O)N1)C(=O)N(Cc1ccc(Br)cc1F)C(=O)c1ccc(Cl)cc12 (centres undefined) | inhibition in vivo at 0.6 mg/kg/day (Rattus norvegicus [5]): 29% |
|  |  | 1000 | O=C1C[C@]2(C(=O)N1)C(=O)N(Cc1ccc(Br)cc1F)C(=O)c1ccccc12 | half-life [6]: 240 min |
|  |  | 30 | COc1ccc2c(c1F)C1(CC(=O)NC1=O)C(=O)N(Cc1ccc(Br)cc1F)C2=O (centres undefined) | inhibition in vivo at 0.5 mg/kg/day (Rattus norvegicus [4]): 43% |
|  |  | 28 | COc1cc2c(cc1Br)C1(CC(=O)NC1=O)C(=O)N(Cc1ccc(Br)cc1F)C2=O (centres undefined) | inhibition in vivo at 0.5 mg/kg/day (Rattus norvegicus [4]): 55% |
|  |  | 21 | O=C1CC2(C(=O)N1)C(=O)N(Cc1ccc(Br)cc1F)C(=O)c1cccc(F)c12 (centres undefined) | inhibition in vivo at 0.5 mg/kg/day (Rattus norvegicus [4]): 52% |
|  |  | 22 | O=C1CC2(C(=O)N1)C(=O)N(Cc1ccc(Cl)cc1)C(=O)c1ccccc12 (centres undefined) |  |
|  |  | 25 | COc1ccc(CN2C(=O)c3ccccc3C3(CC(=O)NC3=O)C2=O)cc1 (centres undefined) |  |
|  |  | 25 | Cc1cccc(CN2C(=O)c3ccccc3C3(CC(=O)NC3=O)C2=O)c1 (centres undefined) |  |
|  |  | 20 | O=C1CC2(C(=O)N1)C(=O)N(Cc1ccc(Br)cc1F)C(=O)c1cc(F)ccc12 (centres undefined) |  |
|  |  | 17 | O=C1CC2(C(=O)N1)C(=O)N(Cc1cccc(C(F)(F)F)c1)C(=O)c1ccccc12 (centres undefined) |  |
|  |  | 9.7 | O=C1C[C@@]2(C(=O)N1)C(=O)N(Cc1ccc(Br)cc1F)C(=O)c1ccccc12 | inhibition in vivo at 0.5 mg/kg/day (Rattus norvegicus [4]): 83%; half-life [6]: 240 min |
|  |  | 22 | O=C1CC2(C(=O)N1)C(=O)N(Cc1ccc(Br)cc1)C(=O)c1ccccc12 (centres undefined) |  |
|  |  | 38 | O=C1CC2(C(=O)N1)C(=O)N(Cc1ccc(Br)cc1F)C(=O)c1ccc(C(F)(F)F)cc12 (centres undefined) |  |

Reference: ChEMBL document CHEMBL1127561, “Novel spirosuccinimide aldose reductase inhibitors derived from isoquinoline-1,3-diones: 2-[(4-bromo-2-fluorophenyl)methyl]-6- fluorospiro[isoquinoline-4(1H),3'-pyrrolidine]-1,2',3,5'(2H)-tetrone and congeners. 1” (J Med Chem, 1994)
